Bioassay records deposited in PubChem BioAssay by The Scripps Research Institute Molecular Screening Center.
ADAM10 inh: ADAM10 inhibition, QFRET primary screen; inhibition, % at 7 µM; AID 720582; 370,000 compounds, 0.62% hits; recombinant ADAM10, EDANS/DABCYL FRET peptide cleavage, 3 h; O14672;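 active = inhibition above a per-campaign cutoff equal to the mean of compounds falling between control-based bounds plus 3 SD, cut at about 20% in these data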;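 note: 0% = DMSO wells while the 100% control is not disclosed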
DDE Tn6 FP inh: disrupts Tn6 cyclic peptide binding to fibrin D-Dimer-E complex; P02675; Fibrin DD(E) TRITC-Tn6 fluorescence polarization displacement; inhibition, % at 8.3 µM; 370,000 compounds, 0.21% hits;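 active = inhibition above a per-campaign cutoff: mean of compounds within control limits plus 3 SD, cut at about 15% in these data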;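 note: 0% = median of all compound wells on the plate and 100% = blocking peptide control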
Target sequence (P02675 whole entry, looked up): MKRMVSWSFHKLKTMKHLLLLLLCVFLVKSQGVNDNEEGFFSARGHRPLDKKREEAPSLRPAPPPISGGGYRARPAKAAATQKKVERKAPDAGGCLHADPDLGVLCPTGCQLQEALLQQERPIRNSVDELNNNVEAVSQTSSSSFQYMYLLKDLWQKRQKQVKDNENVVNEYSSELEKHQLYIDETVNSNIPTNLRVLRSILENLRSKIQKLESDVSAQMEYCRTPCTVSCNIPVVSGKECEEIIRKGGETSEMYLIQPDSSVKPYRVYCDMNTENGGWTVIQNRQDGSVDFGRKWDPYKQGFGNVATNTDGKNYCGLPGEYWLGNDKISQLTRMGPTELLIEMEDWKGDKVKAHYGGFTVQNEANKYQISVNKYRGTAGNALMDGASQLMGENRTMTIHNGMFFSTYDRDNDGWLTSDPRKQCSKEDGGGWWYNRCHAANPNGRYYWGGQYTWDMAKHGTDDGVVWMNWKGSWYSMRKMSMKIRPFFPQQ
PLCb3 inh: blocks human PLC-beta3 enzyme activity; inhibition, % at 12.2 µM; Q01970; 370,000 compounds, 0.18% hits; Purified PLC-beta3, fluorogenic substrate, fluorescence;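 note: 0% = median of compound wells on plate and 100% = full blocker control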
PLCg1 inh: inhibitors of human phospholipase C gamma1 | 370,000 compounds, 0.84% hits | AID 720700 | P19174 | inhibition, % at 12.2 µM | purified PLC-gamma1, fluorogenic substrate, fluorescence; in the data active = inhibition above about 9.5%
Tn7 DDE FP: disrupts Tn7 cyclic peptide binding to fibrin D-Dimer-E complex. FP displacement of FITC-Tn7 peptide from fibrin DD(E); 0% = median of compound wells per plate. inhibition, % at 8.3 µM. 370,000 compounds, 0.13% hits. AID 720508;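 active = inhibition above the mean of compounds falling within the control limits plus 3 SD of them, cut at about 14% in these data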;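 note: 0% = plate median of compound wells and 100% = 10 µM Aha-Tn7 peptide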
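Also added: labelled Tn7 tracer, 0.1 µM; Assay system: human fibrin DD(E) protein; Amount: 2 µM fibrin DD(E); Schedule: 10 min compound pre-incubation, 3 h probe incubation at room temperature; Repeats: one replicate per compound; Read-out basis: percent inhibition; Measured by: fluorescence polarization of the labelled Tn7 tracer.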
ADAM17 inh: inhibits human ADAM17. recombinant ADAM17, EDANS/DABCYL FRET peptide cleavage. inhibition, % at 6.95 µM. 370,000 compounds, 0.83% hits. AID 720648. P78536;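 active = inhibition above the mean of compounds lying between control limits plus 3 SD, set per campaign, cut at about 8.5% in these data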;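 note: 0% = DMSO-only wells as the low control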
ADAM10 confirm: confirmation of inhibitors of human ADAM10; shares compounds with ADAM10 inh; ADAM10 QFRET peptide cleavage, EDANS fluorescence; inhibition, % at 6.95 µM; 2,100 compounds, 1% hits; AID 743208;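 active = inhibition above about 20% chosen separately for each screening run, limit read from the data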;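 note: 0% = DMSO wells and 100% = marimastat wells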
ADAM17 ctr: inhibits human ADAM17 in ADAM10 exosite counter-screen. shares compounds with ADAM10 inh. AID 743214. 2,100 compounds, 0.5% hits. ADAM17 QFRET peptide cleavage, EDANS fluorescence. inhibition, % at 6.95 µM;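 active = mean triplicate inhibition above the solvent-only control wells' mean plus 3 SD, cut at about 12% in these data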;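 note: 0% = DMSO wells and 100% = marimastat wells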
ADAM10 counter: inhibits human ADAM10 in ADAM17 exosite counter-screen; inhibition, % at 6.95 µM; shares compounds with ADAM17 inh; 2,900 compounds, 47% hits; recombinant ADAM10, EDANS/DABCYL FRET peptide cleavage, 3 h;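 active = mean inhibition over the triplicate runs exceeds the activity threshold set in the earlier primary screen, cut at about 20% in these data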;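 note: 0% = DMSO wells and 100% = marimastat wells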
ADAM17 confirm: confirmation of inhibitors of human ADAM17. shares compounds with ADAM17 inh. recombinant ADAM17, EDANS/DABCYL QFRET peptide cleavage. inhibition, % at 6.95 µM. 2,900 compounds, 65% hits;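 active = mean inhibition across replicates above the hit cutoff set in the primary screen, cut at about 8.5% in these data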;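 note: 0% = DMSO wells and 100% = marimastat wells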
PLCg1 ctr: PLC-gamma1 inhibition, counter-screen for PLC-beta3 hits. shares compounds with PLCg1 inh. 3,300 compounds, 3.1% hits. inhibition, % at 12.3 µM. purified PLC-gamma1, fluorogenic substrate, fluorescence; in the data active = inhibition above about 9.5%
PLCbeta3 conf: human PLC-beta3 inhibition, confirmation; shares compounds with PLCg1 inh; AID 743261; purified PLC-beta3, fluorogenic substrate fluorescence; 3,300 compounds, 1% hits; inhibition, % at 12.3 µM
The depositor's hits bear a star; . = not tested or not shown. Sampled rows, rich in hits. Any-hit rate of the full collection: about 2.3%. Cut-off read from the data, not from the text of the source, unless noted: active = inhibition above about 11%; inactive = the rest.

SMILES | ADAM10 inh | DDE Tn6 FP inh | PLCb3 inh | PLCg1 inh | Tn7 DDE FP | ADAM17 inh | ADAM10 confirm | ADAM17 ctr | ADAM10 counter | ADAM17 confirm | PLCg1 ctr | PLCbeta3 conf
COc1ccc(C(=O)Nc2ccccc2C(=O)N2CCOCC2)cc1OC | 20.6* | -1.4 | 7.2 | 9.8* | -7.2 | 2.5 | 1.5 | -0.5 | . | . | -6.0 | -1.4
CCOC(=O)NC(Nc1sc2c(c1C(=O)OC)CCN(C)C2)(C(F)(F)F)C(F)(F)F | -49.9 | -1.5 | -9.4 | -6.5 | -3.1 | -13.7 | . | . | . | . | . | .
CCN(CC)C(=O)CC[C@@H]1CC[C@]2(CCCN(Cc3ccncc3)C2)O1 | -3.9 | 0.4 | 0.5 | -3.1 | 6.7 | -2.1 | . | . | . | . | . | .
COc1ccccc1NS(=O)(=O)c1cc(NC(=O)c2cccs2)ccc1N1CCCCC1 | 7.1 | -0.1 | -14.0 | -9.5 | 6.2 | 3.9 | . | . | . | . | . | .
COc1ccc(OC)c(NC(=O)CNC(c2ccccc2)c2ccccc2)c1 | 24.5* | -2.5 | 2.9 | 12.7* | -2.5 | 13.9* | 5.1 | 2.2 | 37.0* | 14.0* | -6.0 | -1.6
COc1ccc(OC)c(NC(=O)C2C3C=CC(C3)C2C(=O)NCc2ccccn2)c1 (centres undefined) | 30.4* | -7.1 | -9.9 | 4.3 | -2.6 | 9.6* | -0.9 | -0.6 | 3.2 | 7.7 | . | .
Cc1ccnc(NS(=O)(=O)c2cccc3nsnc23)c1 | 20.4* | -0.8 | 2.1 | 9.9* | 1.0 | -0.5 | 1.6 | 1.4 | . | . | -5.5 | -2.4
CCc1nc2c(OCCC3CCCCC3)cccn2c1N(C)C(=O)c1ccc(C)cc1 | 29.4* | -7.3 | 2.9 | 10.2* | 4.8 | 14.6* | 7.4 | 2.4 | 10.2 | 7.0 | 3.8 | 3.0
CCCCCCCCN1C(=O)[C@@H](CC(=O)NCCc2ccccc2OC)C[C@@]2(C(=O)OC)C1=C[C@H](COCc1ccccc1)O[C@@H]2C | -4.5 | 0.0 | -5.8 | -5.2 | 2.9 | -4.6 | . | . | . | . | . | .
C=CCN1C(=O)[C@@H](CC(=O)NCc2cccc(C(F)(F)F)c2)[C@]2(C(=O)OC)CCCCC=C12 | 0.1 | -5.7 | 3.9 | 0.6 | 1.6 | 1.0 | . | . | . | . | . | .
Cc1cccc(NC(=S)N2CCN(c3ccccn3)CC2)c1 | -2.4 | 7.7 | 3.6 | 3.8 | 0.2 | 1.8 | . | . | . | . | . | .
Cc1ccc(S(=O)(=O)N(C)C)cc1NC(=O)c1sccc1Cl | -0.6 | -7.3 | -5.5 | 0.8 | 0.9 | -1.0 | . | . | . | . | . | .
Cc1c(C(O)(c2ccccc2)c2ccccc2)[n+]2ccccc2n1C | 3.3 | 5.0 | 2.3 | 2.6 | 1.5 | -3.4 | . | . | . | . | . | .
Cc1ccc(NS(=O)(=O)c2cc(C(=O)NCCSc3ccc(C)cc3)ccc2C)cc1 | 23.2* | 1.7 | 3.6 | 3.1 | -11.2 | 11.6* | 7.1 | 3.0 | 37.7* | 20.3* | . | .
O=C(COC(=O)c1ccccc1C(=O)OCC(=O)NCCc1c[nH]c2ccccc12)NCCc1c[nH]c2ccccc12 | 24.8* | -0.5 | 5.1 | 9.9* | -3.4 | 9.1* | 7.2 | 2.1 | 27.6* | 10.9* | 9.6* | 2.8
CC1=CC2(C(Cc3ccccc3)N(CC3CC3)C(=NC(=O)c3ccccc3)N2C(=O)OCc2ccccc2)n2c(=O)n(-c3ccccc3)c(=O)n2C1 (centres undefined) | 9.9 | -2.9 | 1.1 | 1.5 | -1.8 | 8.1 | . | . | . | . | . | .
COc1ccc(NC(=O)CN(c2ccc(OC)c(Cl)c2)S(=O)(=O)c2ccccc2)c(OC)c1 | 34.1* | -0.7 | -4.2 | 10.7* | -5.3 | 13.8* | 6.7 | 2.2 | 30.0* | 16.8* | -2.8 | 0.9
COc1ccc(NC(=O)C(Sc2nnc(-c3ccncc3)n2-c2ccccc2C)c2ccccc2)cc1Cl (centres undefined) | 28.2* | -6.5 | 4.0 | 10.8* | -5.1 | 15.2* | 7.4 | 2.2 | 30.4* | 14.7* | 1.7 | -3.4
Cc1occc1C(=O)N/N=C/c1ccc(OCc2ccccc2)cc1 | 20.7* | -4.4 | -1.1 | 15.1* | -1.5 | 0.8 | 0.2 | 0.1 | . | . | -2.8 | -0.4
COc1ccc(NC(=O)Nc2ccc3c(c2)C(=O)N([C@H](C)CO)C[C@H](C)[C@@H](CN(C)S(=O)(=O)c2cccs2)O3)cc1 | 21.4* | -7.5 | 4.2 | 11.4* | -6.6 | 15.5* | 2.9 | 0.2 | 14.2 | 10.2* | -3.7 | -2.3
Clc1cc(Cl)c(OCc2nc(-c3ccccn3)no2)cc1Cl | -11.7 | 5.1 | 4.5 | 2.7 | -2.0 | -2.6 | . | . | . | . | . | .
CCOc1ccc(-n2c(SCC(=O)Nc3ccc(S(=O)(=O)Nc4cc(C)nc(C)n4)cc3)nnc2-c2cccc(C)c2)cc1 | 5.3 | -4.6 | 3.1 | 1.9 | -13.6 | 3.3 | . | . | . | . | . | .
Cc1ccc(-n2c(Cc3cccs3)nnc2SCC(=O)Nc2cccc3ccccc23)cc1 | 26.3* | -10.9 | 7.6 | 13.3* | -6.2 | 10.7* | 7.6 | 2.0 | 16.2 | 8.1 | 1.8 | 1.6
O=C1CC(c2ccsc2)Sc2ccccc2N1 (centres undefined) | -7.0 | -6.5 | -5.5 | -2.2 | 1.3 | -3.4 | . | . | . | . | . | .
Cc1ccc(NC(=S)N2CCN(c3ccccn3)CC2)cc1C | 20.9* | -0.8 | 0.0 | 10.8* | -1.3 | 2.9 | 1.2 | 0.9 | . | . | -0.9 | 2.1
COc1ccc(OC)c(S(=O)(=O)N2CCC(C(=O)N3CCN(C4CCCCC4)CC3)CC2)c1 | -5.1 | -3.9 | 0.5 | -0.9 | 5.9 | -2.0 | . | . | . | . | . | .
Cc1ccc(NC(=O)Cn2nnc(-c3ccccc3F)n2)c(C)c1 | -2.0 | 3.0 | 1.6 | -1.6 | -0.8 | 1.6 | . | . | . | . | . | .
CCOc1ncccc1C(=O)N(C)CC(=O)Nc1ccc(C)cc1 | -4.4 | 5.2 | 4.1 | -1.3 | 10.1 | 0.1 | . | . | . | . | . | .
CC(C)C[C@H]1COc2cc(Br)ccc2S(=O)(=O)N1Cc1cn(Cc2ccco2)nn1 | 4.7 | 8.8 | 2.1 | 0.2 | 0.8 | -1.5 | . | . | . | . | . | .
CCC(C(=O)OCC(=O)Nc1cc(Cl)cc(Cl)c1)c1ccccc1 (centres undefined) | 42.1* | -7.7 | 11.1* | 7.7 | -13.8 | 18.6* | 9.6 | 3.5 | 23.4* | 12.3* | -0.3 | 1.3
